A short description of test [1]: Cytotoxicity was evaluated against CO9 solid tumor of mouse at 500 ug/disk. The class given is functional. Put shortly: (§1)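 Disk zone assay: analogue dilutions on 6.5 mm paper disks were placed on dishes with a 0.8% agar bottom layer and a 0.44% soft-agar top layer of tumor cells (≤1 × 10^5/plate) in Fishers-CMRL-1066 with 12% horse serum. Plates were incubated 6-10 days and the inhibition zone was measured by microscope; 200 zone units = 6 mm.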

Test [2] relates to L1210. Description: Compound were evaluated for inhibition of macromolecular synthesis in murine leukemia L1210 cells at 1 hour against Protein. The class given is functional, Mus musculus. Set-up: scale not given: the % may be the effect or the level left.
Test [3] concerns L1210. Description: Compound were evaluated for inhibition of macromolecular synthesis in murine leukemia L1210 cells at 4 hour against Protein. The class given is functional, Mus musculus. The arrangement: scale not given: the % may be the effect or the level left.
The test system of test [4] is L1210. Description: Compound were evaluated for inhibition of macromolecular synthesis in murine leukemia L1210 cells at 4 hour against RNA. The class given is functional, Mus musculus. Set-up: scale not given: the % may be the effect or the level left.
Test [5] has as its system L1210. Description: Compounds were evaluated for inhibition of macromolecular synthesis in murine leukemia L1210 cells at 1 hour against DNA. The class given is functional, Mus musculus. Set-up: scale not given: the % may be the effect or the level left.
Test [6] deals with L1210. Briefly: Compound were evaluated for inhibition of macromolecular synthesis in murine leukemia L1210 cells at 4 hour against DNA. The class given is functional, Mus musculus. Set-up: scale not given: the % may be the effect or the level left.
The subject of test [7] is L1210. Briefly: Compounds were evaluated for inhibition of macromolecular synthesis in murine leukemia L1210 cells at 1 hour against RNA. The class given is functional, Mus musculus. Set-up: scale not given: the % may be the effect or the level left.
Test [8] deals with L1210. Description: Cytotoxicity was evaluated against L1210 leukemia cell line at 500 ug/disk. The class given is functional, Mus musculus. Put shortly:
as §1

A short description of test [9]: Cytotoxicity was evaluated against low malignancy line at 500 ug/disk. The class given is functional. Put shortly:
as §1

The test system of test [10] is L1210. Briefly: Inhibitory activity against murine leukemia L1210 cells. The class given is functional, cell-based. The conditions noted are these: Mus musculus.
The species named for test [11] is Homo sapiens. Briefly: Cytotoxicity was evaluated against PO1 human solid tumor at 500 ug/disk. The class given is functional. Put shortly: as §1
The species entered for test [12] is Homo sapiens. Briefly: Cytotoxicity was evaluated against C116 human solid tumor at 1000 ug/disk. The class given is functional. Put shortly: as §1
Test [13] has as its system MC-38. Briefly: Cytotoxicity was evaluated against C38 solid tumor of mouse at 1000 ug/disk. The class given is functional. Put shortly: as §1
Test [14] deals with Nucleic Acid. Briefly: Compound was evaluated for inhibition of macromolecular synthesis in murine leukemia L1210 cells at 1 hour against DNA. The class given is functional, cell-based. The arrangement: scale not given: the % may be the effect or the level left. The conditions noted are these: Mus musculus.
The test system of test [15] is Nucleic Acid. Briefly: Compound was evaluated for inhibition of macromolecular synthesis in murine leukemia L1210 cells at 4 hour against DNA. The class given is functional, cell-based. The arrangement: scale not given: the % may be the effect or the level left. The conditions noted are these: Mus musculus.
Test [16] has as its system Nucleic Acid. Description: Compound was evaluated for inhibition of macromolecular synthesis in murine leukemia L1210 cells at 8 hour against DNA. The class given is functional, cell-based. Set-up: scale not given: the % may be the effect or the level left. The conditions noted are these: Mus musculus.
Test [17] in a line: Cytotoxicity was evaluated against low malignancy line at 1000 ug/disk. The class given is functional. Put shortly: as §1
For test [18], the system named is L1210. Description: Cytotoxicity was evaluated against L1210 leukemia cell line at 1000 ug/disk. The class given is functional, Mus musculus. Put shortly: as §1
The species entered for test [19] is Mus musculus. Description: Compound was evaluated for inhibition of macromolecular synthesis in murine leukemia L1210 cells at 1 hour against Protein. The class given is functional. Set-up: scale not given: the % may be the effect or the level left.
The species named for test [20] is Mus musculus. Briefly: Compound was evaluated for inhibition of macromolecular synthesis in murine leukemia L1210 cells at 4 hour against Protein. Set-up: scale not given: the % may be the effect or the level left. The class given is functional.
The species named for test [21] is Mus musculus. Description: Compound was evaluated for inhibition of macromolecular synthesis in murine leukemia L1210 cells at 8 hour against Protein. The class given is functional. Set-up: scale not given: the % may be the effect or the level left.
Test [22] relates to Nucleic Acid. Description: Compound was evaluated for inhibition of macromolecular synthesis in murine leukemia L1210 cells at 8 hour against RNA. The conditions noted are these: Mus musculus. Set-up: scale not given: the % may be the effect or the level left. The class given is functional, cell-based.
The test system of test [23] is Nucleic Acid. Briefly: Compound was evaluated for inhibition of macromolecular synthesis in murine leukemia L1210 cells at 1 hour against RNA. The conditions noted are these: Mus musculus. The arrangement: scale not given: the % may be the effect or the level left. The class given is functional, cell-based.
For test [24], the system named is Nucleic Acid. Briefly: Compound was evaluated for inhibition of macromolecular synthesis in murine leukemia L1210 cells at 4 hour against RNA. The conditions noted are these: Mus musculus. The arrangement: scale not given: the % may be the effect or the level left. The class given is functional, cell-based.
The species named for test [25] is Mus musculus. Description: Concentration that reduces Friend murine leukemia virus titer by 50%. The class given is functional, organism-based. Put shortly: (§2)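 SC-1 cells (1 × 10^4/well) were pretreated with polybrene, infected 2 h at 37 °C with F-MuLV or R-MuLV in EMEM-5 with 8 µg/mL polybrene, washed, and refed with analogue for 72 h. They were then UV-irradiated and overlaid with XC cells (2 × 10^5) for 48 h, fixed and stained with crystal violet. Multinucleated cells were counted and EC50 was taken by linear regression versus untreated cultures.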

The nature of test [26]: Inhibition of incorporation of labeled precursor into macromolecules of noninfected SC-1 cells with the compound at a concentration 300 uM determined against leucine. The class given is functional. Put shortly:
(§3)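 SC-1 cells seeded in 24-well trays at 1 × 10^4 cells/mL, incubated overnight at 37 °C, then exposed to analogue for 72 h at 37 °C. Labeled thymidine (2.5 µCi), [3H-5,6]uridine or [3H-4,5]leucine was added. After 4 h, cells were washed with cold PBS, lysed in 1% SDS/0.01 M EDTA/0.01 M Tris pH 7.7, and lysates were dried on GF/B filters. Result given as % of untreated incorporation.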

The nature of test [27]: Inhibition of incorporation of labeled precursor into macromolecules of noninfected SC-1 cells with the compound at a concentration 300 uM determined against thymidine. The class given is functional. Put shortly: as §3
Test [28] is described as follows: Inhibition of incorporation of labeled precursor into macromolecules of noninfected SC-1 cells with the compound at a concentration 300 uM determined against uridine. The class given is functional. Put shortly:
as §3

A short description of test [29]: Inhibition of incorporation of labeled precursor into macromolecules of noninfected SC-1 cells with the compound at a concentration 100 uM determined against leucine. The class given is functional. Put shortly: (§4)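 Noninfected SC-1 cells were incubated with analogue as in the cytotoxicity setup, and [3H]thymidine, [3H]uridine or [3H]leucine was added. After 4 h, wells were washed with ice-cold PBS and cells were lysed in 1% SDS, 0.01 M EDTA, 0.01 M Tris pH 7.7. Lysates were dried on glass-fiber filters, and label is expressed as percent of incorporation in untreated cells.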

Test [30] in a line: Inhibition of incorporation of labeled precursor into macromolecules of noninfected SC-1 cells with the compound at a concentration 100 uM determined against thymidine. The class given is functional. Put shortly: as §4
Test [31] is described as follows: Inhibition of incorporation of labeled precursor into macromolecules of noninfected SC-1 cells with the compound at a concentration 100 uM determined against uridine. The class given is functional. Put shortly:
as §4

The species entered for test [32] is Mus musculus. Briefly: Cytotoxicity was evaluated. The class given is functional. Put shortly: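 SC-1 cells (1 × 10^4 cells/mL) were seeded, incubated overnight at 37 °C, refed with EMEM-10 and given diluted analogue in triplicate for 72 h at 37 °C. Cells were trypsinized and counted in a Coulter counter. The mean of three wells gave percent of control count, and IC50 was calculated by linear regression.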

The species entered for test [33] is Mus musculus. Description: Concentration that reduces Rauscher murine leukemia virus titer by 50%. The class given is functional, organism-based. Put shortly: as §2
For test [34], the species on record is Mus musculus. Description: (§5) Selectivity index which is the ratio of IC50 to EC50 of R-MuLV. The class given is functional.
Test [35] in a line: Selectivity index is the ratio of IC50 to EC50 of F-MuLV. The class given is functional.
A short description of test [36]: Cytotoxicity was evaluated against low malignancy line at 250 ug/disk. The class given is functional. Put shortly: as §1
In test [37] the test system is L1210. Description: Cytotoxicity was evaluated against L1210 leukemia cell line at 250 ug/disk. The class given is functional, Mus musculus. Put shortly: as §1
The nature of test [38]: as §5. The class given is functional.
Test [39] concerns PO3. Description: Cytotoxicity was evaluated against PO3 cell line at 250 ug/disk. The class given is functional, Mus musculus. Put shortly: as §1

In general, IC50 refers to the midpoint of a concentration-inhibition curve. `Nc1ccn(C/C=C\CCl)c(=O)n1`: the Cytotoxicity amounted to 410 in test [1], 640 in test [8], 450 in test [9] and 640 in [11]. The Control in test [2] worked out at 100%; in [3] it was 100%; in test [4], 100%; in [5], 80%; in test [6], 67%; in test [7], 100%. The IC50 in test [10] was 10 µM.

As for `Oc1nccc(NCC#CCCl)n1`, the Cytotoxicity came to 660 in test [12], 720 in [13], 600 in [17] and 530 in [18]. The Control in [14] was 60%; in test [15], 35%; in test [16] it was 5%; in test [19] it was 85%; in [20], 70%; in [21] it was 55%. For the same compound, the results for the Control in [22], in test [23] and in [24] were 18%, 75% and 60%, respectively. In test [10], half-maximal inhibition (IC50) was put at 20 µM.

One may read the EC50 as the concentration needed to bring the measured effect to its halfway point. As to `Nc1ncnc2c1ncn2C1C(O)C(O)C(CO)C1O` (stereo not given), the concentration for a half-maximal effect (EC50) was 67.3 µM in test [25] and 25 µM in test [33]. Also, the Precursor inhibition in [26] is 53%; in [27] it was 110%; in test [28], 29%; in test [29], 99%; in test [30], 115%; in test [31], 56%. For the same compound, 281 µM corresponded to half-maximal inhibition in test [32] (IC50). Moreover, the SI in test [34] is 9.1; in test [35], 3.4.

Turning to `Nc1ncnc2c1ncn2C/C=C\CO`, the figures for the concentration giving a half-maximal response (EC50) in test [25] and in test [33] were 175 µM and 124 µM, respectively. The Cytotoxicity turned out to be 240 in test [36], 200 in test [37] and 260 in test [39]. For the same compound, the IC50 in test [10] is 490 µM; in [32], above 300 µM. Also, the SI in test [35] was above 1.7; in [38] it was above 2.4.
